Data from ChEMBL document CHEMBL4811317, “Inhibitory activities of anthraquinone and xanthone derivatives against transthyretin amyloidogenesis” (Bioorg Med Chem, 2021).
In brackets after ≈: the same amount, converted by molar mass. Activity calls are given as the source filed them. The calls are words filed in the database; no cut-off is given here.

Tests used:
[1] = biological target: Transthyretin (Homo sapiens, UniProt P02766, V50M); experiment: Inhibition of acid-mediated aggregation of TTR V30M mutant (unknown origin) expressed in Escherichia coli pretreated for 30 mins at pH 7 followed by protein dilution in acetate buffer and further incubated for 96 hrs at pH 4.6 by thioflavin-T fluorescence assay
[2] = Permeability of the compound at 10 uM measured after 4 hrs by PAMPA based LC-MS analysis; format: ADME; details: read-out: permeability
In short: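 PAMPA on pre-coated plates: donor 10 μM compound in 5% DMSO/0.1 M phosphate pH 6.4, acceptor 5% DMSO/0.1 M phosphate pH 7.4; 4 h at 37 °C without agitation. Donor, acceptor and initial donor solutions quantified by LC-MS/MS; recovery above 90%. Antipyrine, metoprolol, sulfasalazine as references. At least two technical replicates.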

[3] = Metabolic stability in Sprague-Dawley rat liver microsomes assessed as residual rate at 1 uM preincubated for 5 mins followed by NADPH addition and measured after 30 mins by LC-MS/MS analysis; format: ADME, Microsome; details: time 35 min, read-out: Stabilty
In short: (§1)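 Rat liver microsomes 0.2 mg/mL with 1 μM compound, 1 mM EDTA, 0.1 M phosphate pH 7.4; 5 min preincubation, then 1 mM NADPH (final) added, 30 min at 37 °C, 60 rpm. Quenched in cold acetonitrile/internal standard, supernatant by LC-MS/MS against time zero. CLint scaled with 44.8 mg protein/g liver, 40.0 g liver/kg. At least two technical replicates.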

[4] = Volume of distribution at steady state in Sprague-Dawley rat at 1 mg/kg, iv measured up to 8 hrs by LC-MS/MS analysis; format: ADME, organism-based; details: in vivo, read-out: Vdss
In short: (§2)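 Male Sprague Dawley rats (7 weeks old, n = 2) given compound in 10% DMSO/0.1 M phosphate pH 8.5, i.v. or p.o. Caudal-vein blood at 5 min (i.v.), 15, 30 min, 1, 2, 4, 8 h; plasma precipitated with acetonitrile/IS, LC-MS/MS. Non-compartmental analysis; bioavailability = AUC∞(p.o.)/AUC∞(i.v.).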

[5] = Bioavailability in Sprague-Dawley rat at 1 mg/kg, iv measured up to 8 hrs by LC-MS/MS analysis; format: ADME, organism-based; details: in vivo; in short: as §2
[6] = Cmax in Sprague-Dawley rat at 1 mg/kg, iv measured up to 8 hrs by LC-MS/MS analysis; format: ADME, organism-based; parameters: route intravenous, dose 1 mg/kg, time <=8; details: in vivo; in short: as §2
[7] = Elimination half life in Sprague-Dawley rat at 1 mg/kg, po measured up to 8 hrs by LC-MS/MS analysis; format: ADME, organism-based; details: in vivo, read-out: beta t1/2 (converted); in short: as §2
[8] = Intrinsic clearance in Sprague-Dawley rat liver microsomes at 1 uM preincubated for 5 mins followed by NADPH addition and measured after 30 mins by LC-MS/MS analysis; format: ADME, Microsome; details: time 35 min, read-out: CLH; in short: as §1
[9] = Cmax in Sprague-Dawley rat at 1 mg/kg, po measured up to 8 hrs by LC-MS/MS analysis; format: ADME, organism-based; parameters: route oral, dose 1 mg/kg, time <=8; details: in vivo; in short: as §2
[10] = Metabolic stability in Sprague-Dawley rat liver microsomes assessed as residual rate at 1 uM measured after 30 mins by LC-MS/MS analysis; format: ADME, Microsome; details: read-out: Stabilty
[11] = Elimination half life in Sprague-Dawley rat at 1 mg/kg, iv measured up to 8 hrs by LC-MS/MS analysis; format: ADME, organism-based; details: in vivo, read-out: beta t1/2 (converted); in short: as §2
[12] = Aqueous solubility of the compound in pH 1.2 JP1 fluid measured after 4 hrs ny HPLC-UV analysis; format: physicochemical
In short: (§3)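 Test compound diluted from 10 mM DMSO stock 2:165 into JP 1st fluid (pH 1.2) or JP 2nd fluid (pH 6.8); mixed 4 h at 37 °C with rotation at 1000 rpm, then filtered through 0.45 μm PVDF by centrifugation. At least two technical replicates.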

[13] = Total clearance in Sprague-Dawley rat at 1 mg/kg, iv measured up to 8 hrs by LC-MS/MS analysis; format: ADME, organism-based; details: in vivo; in short: as §2
[14] = Aqueous solubility of the compound in pH 6.8 JP2 fluid measured after 4 hrs by HPLC-UV analysis; format: physicochemical; in short: as §3
[15] = Protein binding in Sprague-Dawley rat plasma assessed as unbound fraction at 1 uM measured after 4 hrs by equilibrium dialysis assay; format: ADME, cell-free
In short: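 Rat plasma spiked at 1 μM, equilibrium dialysis (8K MWCO) against 0.1 M phosphate pH 7.4 for 4 h at 37 °C, 1000 rpm. Unbound fraction = buffer/plasma concentration ratio. At least two technical replicates.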

[16] = AUC infinity in Sprague-Dawley rat at 1 mg/kg, iv measured up to 8 hrs by LC-MS/MS analysis; format: ADME, organism-based; parameters: route intravenous, dose 1 mg/kg, time <=8; details: in vivo
[17] = biological target: Transthyretin (Homo sapiens) (UniProt P02766); experiment: Binding affinity to TTR V30M mutant (unknown origin) expressed in Escherichia coli by isothermal titration calorimetry
[18] = Tmax in Sprague-Dawley rat at 1 mg/kg, po measured up to 8 hrs by LC-MS/MS analysis; format: ADME, organism-based; details: in vivo; in short: as §2
[19] = AUC infinity in Sprague-Dawley rat at 1 mg/kg, po measured up to 8 hrs by LC-MS/MS analysis; format: ADME, organism-based; parameters: route oral, dose 1 mg/kg, time <=8; details: in vivo

## Cc1cc(O)c2c(c1)C(=O)c1cc(O)cc(O)c1C2=O [EMODIN]
[1]
  IC50: > 100 µM

## Cc1cc(O)c2c(c1)C(=O)c1cccc(O)c1C2=O [CHRYSOPHANOL]
[1]
  IC50: > 100 µM

## Cc1cc(C(=O)O)cc2c1C(=O)c1ccccc1C2=O
[1]
  IC50: 13 µM

## O=C1c2ccc(O)c(O)c2C(=O)c2c(O)ccc(O)c21 [QUINALIZARIN]
[1]
  IC50: > 100 µM

## O=C(O)c1ccc2c(=O)c3cc(Cl)ccc3oc2c1
[1]
  IC50: 10 µM

## O=C(O)c1ccc2c(c1)C(=O)c1c(Cl)c(Cl)c(Cl)c(Cl)c1C2=O
[1]
  IC50: 21 µM

## O=C(O)c1ccc2c(=O)c3c(Cl)cccc3oc2c1
[1]
  IC50: 10 µM

## O=C(O)c1ccc2oc3cccc(Cl)c3c(=O)c2c1
[1]
  IC50: 13 µM

## Cc1cc(C(=O)O)c2c(c1)C(=O)c1ccccc1C2=O
[1]
  IC50: 45 µM

## Cc1ccc2c(=O)c3ccccc3oc2c1
[1]
  IC50: > 100 µM

## CC(=O)Oc1cccc2c1C(=O)c1ccc(C(=O)O)cc1C2=O
[1]
  IC50: 10 µM

## CCOc1cccc2c1C(=O)c1ccc(C(=O)O)cc1C2=O
[1]
  IC50: 22 µM

## O=C(O)c1ccc2c(c1)C(=O)c1ccccc1C2=O
[1]
  IC50: 28 µM

## O=C1c2cccc(O)c2C(=O)c2cccc(O)c21 [ANTHRARUFIN]
[1]
  IC50: > 100 µM

## Oc1ccc(O)c2c(O)c3ccccc3c(O)c12
[1]
  IC50: > 100 µM

## COc1cccc2c1C(=O)c1c(O)c3c(c(O)c1C2=O)C[C@@](O)(C(C)=O)C[C@@H]3O[C@H]1C[C@H](N)[C@H](O)[C@H](C)O1 [DAUNORUBICIN]
[1]
  IC50: > 100 µM

## O=C(O)c1ccc2c(c1)C(=O)c1cccc(O)c1C2=O
[1]
  IC50: 50 µM

## Nc1c(O)c(S(=O)(=O)O)c(O)c2c1C(=O)c1ccccc1C2=O
[1]
  IC50: 11 µM

## O=C(O)c1cc(F)c2c(c1)C(=O)c1ccccc1C2=O
[1]
  IC50: 24 µM

## COc1cc(O)c2c(c1)C(=O)c1cc(C)cc(O)c1C2=O [PHYSCION]
[1]
  IC50: > 100 µM

## O=C(O)c1cc(C(=O)O)c2c(c1)C(=O)c1ccccc1C2=O
[1]
  IC50: > 100 µM

## O=C(O)c1cc(Cl)c2oc3ccccc3c(=O)c2c1
[2]
  Papp at 4 h, 10 µM: 17 ×10⁻⁶ cm/s
[3]
  remaining at 0.5 h, 1 µM: 88%
[4]
  Vd: 0.164 L/kg
[5]
  bioavailability: 69.8%
[6]
  Cmax: 8650 ng/mL
[7]
  half-life: 5 h
[8]
  CLint scaled at 1 µM: 37.9 mL/min/kg
[9]
  Cmax: 1120 ng/mL
[1]
  IC50: 6.7 µM
[10]
  remaining at 0.5 h, 1 µM: 88%
[11]
  half-life: 1.7 h
[12]
  solubility at 4 h: 2.9 µM (≈ 0.797 µg/mL)
[13]
  clearance: 1.27 mL/min/kg
[14]
  solubility at 4 h: > 100 µM
[15]
  fraction unbound at 4 h, 1 µM: 0.017
[16]
  AUC(0-inf): 13200 ng·h/mL
[17]
  Activity: Active
[18]
  Tmax: 2 h
[19]
  AUC(0-inf): 9190 ng·h/mL
